In ChEMBL document CHEMBL1154882, “Hydrogenative desulphurization of thienopyrrolizinones: an easy and selective access to (Z)-phenethylidenepyrrolizinones with in vitro cytotoxic activity” (Eur J Med Chem, 2010):

Legend:
KB [1] = assay: Cytotoxicity against human KB cells assessed as growth inhibition at 1 uM after 72 hrs by MTS assay; format: functional
Procedure, shortened: (§1)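 KB cells plated at 650 cells/well, treated 24 h later with compounds in DMSO at 10^-5 or 10^-6 M, in triplicate. Controls got DMSO at 1% final volume; taxotere 2.5×10^-10 M served as reference. After 72 h exposure, MTS reagent added for 3 h at 37 °C and absorbance read at 490 nm. Results given as percent inhibition of proliferation relative to control OD.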

KB [2] = assay: Cytotoxicity against human KB cells assessed as growth inhibition at 10 uM after 72 hrs by MTS assay; format: functional; procedure, shortened: as §1
KB [3] = assay: Cytotoxicity against human KB cells assessed as growth inhibition after 72 hrs by MTS assay; format: functional, cell-based
Procedure, shortened: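 KB cells seeded at 650 cells/well and dosed 24 h later with DMSO solutions (1% final DMSO, also given to controls) over a range starting at 0.5 nM. After 72 h exposure, MTS added for 3 h at 37 °C and A490 read. Proliferation inhibition taken versus control OD. IC50 (50% inhibition) determined in separate duplicate for compounds giving over 80% inhibition at 10^-6 M.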

[4] = Inhibition of tubulin

IC50 [4] | Structure (SMILES) | inhibition at 1 µM (KB [1]) | inhibition at 10 µM (KB [2]) | IC50 (KB [3])
 | CC(C)C1CC(=O)c2cccn21 (configuration not stated) | 0% | 0% | 
 | C/C(=C1\CC(=O)c2cccn21)c1ccc(Cl)cc1 | 0% | 0% | 
 | COc1ccc(/C(C)=C2/CC(=O)c3cccn32)cc1 | 1% | 78% | 
 | COc1ccc(-c2csc3c2-n2cccc2C3=O)cc1 | 92% | 84% | 50 nM
2900 nM | COc1ccc(-c2csc3c2-n2cccc2C3=O)cc1O | 86% | 86% | 5.7 nM
 | COc1ccc(/C(C)=C2/CC(=O)c3cccn32)cc1O | 91% | 95% | 70 nM
 | CC(=O)O[C@@]12CO[C@@H]1C[C@H](O)[C@@]1(C)C(=O)[C@H](O)C3=C(C)[C@@H](OC(=O)[C@H](O)[C@@H](NC(=O)OC(C)(C)C)c4ccccc4)C[C@@](O)([C@@H](OC(=O)c4ccccc4)[C@H]21)C3(C)C [DOCETAXEL] |  |  | 0.4 nM
